The nature of assay [1]: SK-BR-3 cell growth inhibitors, pilot screen, 24 h, human (AID 572;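 active means viability at or below 10% of carrier control in both of two separate runs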;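 further: compound exposure lasted between 18 and 24 h rather than exactly 24 h; 100% = carrier-treated control wells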). To be noted: SK-BR-3 viability, CellTiter-Glo luminescence, at 10 µM, stronger effect = lower value. In general terms: In ATP-based viability assays light output follows the ATP content of the culture.
A short description of assay [2]: HUVEC growth inhibition – cell-based, human, primary screen (AID 575;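 active means viability at or below 30% in both replicate assays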;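 further: 100% = median of untreated cell wells with 0.1% DMSO on each plate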). To be noted: HUVEC proliferation, CellTiter-Glo luminescence, 72 h; at 10 µM; stronger effect = lower value. In outline:
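system = HUVEC primary cells | amount = 1250 cells/well | buffer or medium = supplemented EBM, 2% fetal bovine serum | dosing = single-point 10 µM, DMSO 0.1% final | times = 72 h compound incubation | detection = CTG luminescence | read-out = % viability relative to median vehicle-well signal on each plate | control set = vehicle and MePR control wells | format = collagen-coated 384-well format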

A short description of assay [3]: growth inhibitors of H69AR lung tumor, primary screen, human, duplicate replicates (AID 580).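 Further: 100% = mean luminescence of untreated wells and 0% = no signal.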 Conditions: H69AR lung tumor cells viability, ATP luminescence, 72 h; at 10 µM; stronger effect = lower value.
Assay [4] in a line: reversal of MRP1-mediated doxorubicin resistance, pilot screen, H69AR cells, doxorubicin co-treatment (AID 601;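 active means viability loss from added drug above about 55%, and viability with drug at most 40%, in both replicates, limit read from the data, passing the limit was not always enough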). To be noted: CellTiter-Glo, 72 h, at 10 µM; for differential viability (reversal): stronger effect = higher value.
Assay [5] is described as follows: 384-well plate pilot, post-Golgi transport modulator project, inhibition of yeast transport mutant growth (AID 636; in the data active means inhibition above about 31%). To be noted: absorbance 615 nm, about 18 h, stronger effect = higher value.
Assay [6] in a line: growth suppression of yeast trafficking mutant, preliminary HTS, modulators of trafficking downstream of Golgi apparatus project, 1536-format plate, OD 615 nm (AID 637; in the data active means inhibition above about 30%). Conditions: yeast transport mutant growth, absorbance 615 nm, 18 h; stronger effect = higher value.
Where [7] appears, read: H69AR cells + 2 uM doxorubicin, measured here: viability with 2 uM doxorubicin, stronger effect = lower value.
[8] abbreviates: H69AR cells, compound alone cytotoxicity.

The source made the active and inactive calls.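 How the source made its calls, unless noted: active means viability at or under a set limit in both replicates, limit being median viability minus 3 SD (cut at about 48% in these data, passing the limit was not always enough); inconclusive means at or under the limit in just one replicate; inactive means at or above the limit in both replicates.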

The term viability denotes a read-out of living cells in per cent, often relative to untreated cells. The inhibition is the relative decrease from the control value, in per cent. On to `Cc1nc(CCNS(=O)(=O)c2cccs2)cs1`, for which the viability in assay [1] was 86% (inactive); in assay [2] it was 105% (inactive); in assay [3], 97.5% (inactive); in assay [4] (setting [7]) it was 86%; in assay [4] (setting [8]), 97.5%. Moreover, in assay [4] (H69AR cells + 2 uM doxorubicin), the differential viability (reversal) is 11.5% (inactive). In addition, the inhibition in assay [5] is 7.92% (inactive); in assay [6], -12.8% (inactive).
Regarding `Cc1cc(C)n(Cc2cc(C)c(Cn3nc(C)cc3C)cc2C)n1`, the viability was 99% (inactive) in assay [1]; 101% (inactive) in assay [2]; 106% (inactive) in assay [3]; 93.9% in assay [4] (setting [7]); 106% in assay [4] (setting [8]). In addition, in assay [4] (H69AR cells + 2 uM doxorubicin), the differential viability (reversal) is 12.2% (inactive). The inhibition was -4.73% (inactive) in assay [5] and 1.64% (inactive) in assay [6].
Regarding `COc1ccc(-c2nnn(CC(=O)c3ccc4c(c3)OCCO4)n2)cc1OC`, the viability in assay [1] is 92% (inactive); in assay [2] it was 73.8% (inactive); in assay [3] it was 81.5% (inactive); in assay [4] (setting [7]), 73.7%; in assay [4] (setting [8]), 81.5%. In addition, in assay [4] (H69AR cells + 2 uM doxorubicin), the differential viability (reversal) was 7.78% (inactive). The results for the inhibition in assay [5] and in assay [6] were -7.26% (inactive) and 0% (inactive), respectively.
For the compound `CCOC(=O)c1[nH]c2ccc(C)cc2c1NC(=O)CN1CCCCC1`, the viability in assay [1] is 107% (inactive); in assay [2] it was 106% (inactive); in assay [3], 87.8% (inactive); in assay [4] (setting [7]), 87.1%; in assay [4] (setting [8]), 87.8%. In addition, the differential viability (reversal) in assay [4] (H69AR cells + 2 uM doxorubicin) was 0.72% (inactive). Also, the results for the inhibition in assay [5] and in assay [6] were -5.73% (inactive) and -3.09% (inactive), respectively.
As for `O=C1c2oc3ccccc3c(=O)c2C(c2cccnc2)N1Cc1ccco1` (centres undefined), the viability is 98% (inactive) in assay [1]; 106% (inactive) in assay [2]; 87.8% (inactive) in assay [3]; 88.4% in assay [4] (setting [7]); 87.8% in assay [4] (setting [8]). Moreover, the differential viability (reversal) in assay [4] (H69AR cells + 2 uM doxorubicin) is -0.59% (inactive). The inhibition in assay [5] is -0.96% (inactive); in assay [6], -2.36% (inactive).
For `O=C(Nc1cccnc1)c1cc2c(ccc3ccccc32)o1`, the viability in assay [1] was 96% (inactive); in assay [2], 97.3% (inactive); in assay [3] it was 84.9% (inactive); in assay [4] (setting [7]), 84.5%; in assay [4] (setting [8]), 84.9%. Besides, in assay [4] (H69AR cells + 2 uM doxorubicin), the differential viability (reversal) is 0.36% (inactive). For the same compound, the values for the inhibition in assay [5] and in assay [6] were -0.13% (inactive) and -3.45% (inactive), respectively.
In the case of `CN(C)c1ccc(C=NCC2(O)CCOC(C)(C)C2)cc1` (centres undefined), the viability in assay [1] was 91% (inactive); in assay [2], 91.8% (inactive); in assay [3], 89.2% (inactive); in assay [4] (setting [7]), 88.9%; in assay [4] (setting [8]), 89.2%. Besides, the differential viability (reversal) in assay [4] (H69AR cells + 2 uM doxorubicin) was 0.32% (inactive). Moreover, the inhibition was -7.67% (inactive) in assay [5] and 3.27% (inactive) in assay [6].
Turning to `COC(=O)c1ccc(COc2ccc(C3C4=C(CCCC4=O)Nc4onc(C)c43)cc2)cc1` (centres undefined), the viability was 104% (inactive) in assay [1]; 82.3% (inactive) in assay [2]; 94.7% (inactive) in assay [3]; 92.7% in assay [4] (setting [7]); 94.7% in assay [4] (setting [8]). Also, the differential viability (reversal) in assay [4] (H69AR cells + 2 uM doxorubicin) is 2.04% (inactive). Moreover, the inhibition in assay [5] is -5.19% (inactive); in assay [6], -3.93% (inactive).
With `CC1=C(C(=O)Nc2ccccc2C)C2(CCCC2)C(C(N)=O)C(=O)N1` (centres undefined), the viability in assay [1] was 114% (inactive); in assay [2], 81.7% (inactive); in assay [3], 90% (inactive); in assay [4] (setting [7]), 88.4%; in assay [4] (setting [8]), 90%. Further, the differential viability (reversal) in assay [4] (H69AR cells + 2 uM doxorubicin) is 1.6% (inactive). In addition, the inhibition in assay [5] is 0.96% (inactive); in assay [6], 0% (inactive).
Take `O=C1NC(=O)C(CC(=O)N(c2ccccc2)C2(C(=O)NC3CCCC3)CCCCC2)N1` (centres undefined): the viability was 99% (inactive) in assay [1]; 100% (inactive) in assay [2]; 97.2% (inactive) in assay [3]; 88.9% in assay [4] (setting [7]); 97.2% in assay [4] (setting [8]). In assay [4] (H69AR cells + 2 uM doxorubicin), the differential viability (reversal) was 8.26% (inactive). The inhibition in assay [5] was -8.36% (inactive); in assay [6], 4.36% (inactive).
Turning to `CCOC(=O)C1=C(C)NC(C)=C(C(=O)OC)C1c1cccc(Cl)c1Cl` (centres undefined), the viability in assay [1] was 86% (inactive); in assay [2], 11.2% (active); in assay [3], 72% (inactive); in assay [4] (setting [7]) it was 67.1%; in assay [4] (setting [8]) it was 72%. Besides, the differential viability (reversal) in assay [4] (H69AR cells + 2 uM doxorubicin) was 4.92% (inactive). Also, the inhibition in assay [5] is 11.3% (inactive); in assay [6], 13.2% (inactive).
On to `CCOC(=O)CSc1nnc(-c2ccc(NS(=O)(=O)c3ccc(C)cc3)cc2)o1`, for which the viability in assay [1] was 87% (inactive); in assay [2], 56% (inactive); in assay [3], 91.5% (inactive); in assay [4] (setting [7]), 86.4%; in assay [4] (setting [8]), 91.5%. The differential viability (reversal) in assay [4] (H69AR cells + 2 uM doxorubicin) was 5.14% (inactive). The inhibition in assay [5] is -4.29% (inactive); in assay [6], -5.67% (inactive).
Consider `CS(=O)(=O)N(Cc1ccccc1)c1ccc(C(=O)N2CCOCC2)cc1`, for which the viability in assay [1] was 95% (inactive); in assay [2], 105% (inactive); in assay [3] it was 97.7% (inactive); in assay [4] (setting [7]) it was 91%; in assay [4] (setting [8]) it was 97.7%. In addition, the differential viability (reversal) in assay [4] (H69AR cells + 2 uM doxorubicin) is 6.74% (inactive). Besides, the inhibition in assay [5] is -2.86% (inactive); in assay [6] it was -5.57% (inactive).
For the compound `CCn1c(SCC(=O)C(C)(C)C)nnc1-c1cnccn1`, the viability in assay [1] was 81% (inactive); in assay [2], 107% (inactive); in assay [3] it was 105% (inactive); in assay [4] (setting [7]), 89.2%; in assay [4] (setting [8]) it was 105%. For the same compound, the differential viability (reversal) in assay [4] (H69AR cells + 2 uM doxorubicin) is 15.9% (inactive). For the same compound, the inhibition in assay [5] is -3.7% (inactive); in assay [6], -9.35% (inactive).
For `Cc1ccc(CN2CCN(C(=O)C3CCC3)CC2)cc1`, the viability is 88% (inactive) in assay [1]; 102% (inactive) in assay [2]; 97% (inactive) in assay [3]; 92.9% in assay [4] (setting [7]); 97% in assay [4] (setting [8]). The differential viability (reversal) in assay [4] (H69AR cells + 2 uM doxorubicin) was 4.13% (inactive). Further, the inhibition is -8.49% (inactive) in assay [5] and 2.36% (inactive) in assay [6].
On to `Cc1ccc(Nc2nc(N)nc(CN3CCN(Cc4ccc5c(c4)OCO5)CC3)n2)cc1`, for which the viability in assay [1] was 93% (inactive); in assay [2], 106% (inactive); in assay [3], 82.2% (inactive); in assay [4] (setting [7]), 79.7%; in assay [4] (setting [8]), 82.2%. Moreover, in assay [4] (H69AR cells + 2 uM doxorubicin), the differential viability (reversal) is 2.44% (inactive). The results for the inhibition in assay [5] and in assay [6] were -8.27% (inactive) and -4.91% (inactive), respectively.
In the case of `CCCC(=O)Nc1ccc(C(=O)O)cc1NC(=O)CCC`, the viability in assay [1] was 77% (inactive); in assay [2] it was 97.3% (inactive); in assay [3], 96.3% (inactive); in assay [4] (setting [7]), 119%; in assay [4] (setting [8]), 96.3%. In assay [4] (H69AR cells + 2 uM doxorubicin), the differential viability (reversal) was -23% (inactive). Moreover, the results for the inhibition in assay [5] and in assay [6] were -3.56% (inactive) and 1.45% (inactive), respectively.
As to `CCC(CCC(=O)Nc1cccc(C(=O)O)c1)C(=O)O` (centres undefined), the viability was 62% (inactive) in assay [1]; 107% (inactive) in assay [2]; 103% (inactive) in assay [3]; 101% in assay [4] (setting [7]); 103% in assay [4] (setting [8]). The differential viability (reversal) in assay [4] (H69AR cells + 2 uM doxorubicin) was 2.19% (inactive). For the same compound, the inhibition is -0.82% (inactive) in assay [5] and 2.36% (inactive) in assay [6].

These data come from PubChem BioAssay.
